For 2 compounds, IC50, inhibition and Activity results are on record in ChEMBL document CHEMBL1914406, “Inhibitory effect of novel 5-O-acyl juglones on mammalian DNA polymerase activity, cancer cell growth and inflammatory response” (Bioorg Med Chem, 2011).

Calls of active or inactive are those of the source. No cut-off for these calls is given here.

The target of test [1] is Polynucleotide kinase (Enterobacteria phage T4, UniProt P06855). The test is described as follows: Inhibition of T4 polynucleotide kinase using 5'-hydroxyl termini of DNA and [gamma-32ATP] after 30 mins by liquid scintillation counting. More on the design: species or system Tequatrovirus T4.
The species entered for test [2] is Homo sapiens. The test is described as follows: Inhibition of histidine-tagged human DNA polymerase gamma using poly(dA)/oligo(dT)18 (A/T = 2/1) and dTTP as the DNA template-primer and nucleotide substrate at 10 uM after 60 mins. Summed up: (§1)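 Compound in DMSO, sonicated 30 s. Premixed 0 °C, 10 min with enzyme (0.05 units) in 50 mM Tris-HCl pH 7.5, 1 mM DTT, 50% glycerol, 0.1 mM EDTA, then added to standard reaction mixture. Template-primers: poly(dA)/oligo(dT)18 (2/1) for pols, oligo(dT)18 for TdT, poly(rA)/oligo(dT)18 for HIV-1 RT, with [3H]dTTP. 60 min at 37 °C (Taq 74 °C). Activity relative to no-inhibitor control; mean ± SE of three experiments.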

For test [3], the target named is T1, DNA polymerase lambda (Homo sapiens) (UniProt Q9UGP5).
T1 sequence (whole entry): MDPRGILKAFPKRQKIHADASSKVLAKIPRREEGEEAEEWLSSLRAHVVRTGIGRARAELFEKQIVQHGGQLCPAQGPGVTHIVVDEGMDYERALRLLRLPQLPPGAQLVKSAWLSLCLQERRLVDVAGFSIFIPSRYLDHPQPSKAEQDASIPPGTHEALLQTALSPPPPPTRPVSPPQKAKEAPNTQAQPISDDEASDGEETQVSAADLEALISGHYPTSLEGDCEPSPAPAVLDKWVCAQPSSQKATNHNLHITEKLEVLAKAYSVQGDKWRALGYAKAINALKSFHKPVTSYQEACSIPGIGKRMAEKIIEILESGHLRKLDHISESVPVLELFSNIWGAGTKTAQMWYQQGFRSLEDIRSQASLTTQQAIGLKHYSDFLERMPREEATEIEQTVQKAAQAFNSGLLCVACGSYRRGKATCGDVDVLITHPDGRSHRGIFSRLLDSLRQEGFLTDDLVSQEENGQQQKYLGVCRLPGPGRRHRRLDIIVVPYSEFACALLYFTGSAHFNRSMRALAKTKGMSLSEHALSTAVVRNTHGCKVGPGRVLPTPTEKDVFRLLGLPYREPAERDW
The test is described as follows: Inhibition of recombinant His-tagged human DNA polymerase lambda using poly(dA)/oligo(dT)18 (A/T = 2/1) and dTTP as the DNA template-primer and nucleotide substrate at 10 uM after 60 mins. Summed up: as §1

The target of test [4] is Inosine-5'-monophosphate dehydrogenase 2 (Mus musculus, UniProt P24547). The test is described as follows: Inhibition of mouse IMP dehydrogenase type 2. In a few lines: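 Calf primase of pol α and mouse IMP dehydrogenase type II measured by standard assays per manufacturer's specifications. Activity relative to no-compound control (100%).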
Test [5] is filed under the species Bos taurus. The test is described as follows: Inhibition of calf DNA polymerase alpha using poly(dA)/oligo(dT)18 (A/T = 2/1) and dTTP as the DNA template-primer and nucleotide substrate at 10 uM after 60 mins. Summed up: as §1
Test [6] concerns the target T2, DNA polymerase kappa (Homo sapiens) (UniProt Q9UBT6).
T2 sequence (whole entry): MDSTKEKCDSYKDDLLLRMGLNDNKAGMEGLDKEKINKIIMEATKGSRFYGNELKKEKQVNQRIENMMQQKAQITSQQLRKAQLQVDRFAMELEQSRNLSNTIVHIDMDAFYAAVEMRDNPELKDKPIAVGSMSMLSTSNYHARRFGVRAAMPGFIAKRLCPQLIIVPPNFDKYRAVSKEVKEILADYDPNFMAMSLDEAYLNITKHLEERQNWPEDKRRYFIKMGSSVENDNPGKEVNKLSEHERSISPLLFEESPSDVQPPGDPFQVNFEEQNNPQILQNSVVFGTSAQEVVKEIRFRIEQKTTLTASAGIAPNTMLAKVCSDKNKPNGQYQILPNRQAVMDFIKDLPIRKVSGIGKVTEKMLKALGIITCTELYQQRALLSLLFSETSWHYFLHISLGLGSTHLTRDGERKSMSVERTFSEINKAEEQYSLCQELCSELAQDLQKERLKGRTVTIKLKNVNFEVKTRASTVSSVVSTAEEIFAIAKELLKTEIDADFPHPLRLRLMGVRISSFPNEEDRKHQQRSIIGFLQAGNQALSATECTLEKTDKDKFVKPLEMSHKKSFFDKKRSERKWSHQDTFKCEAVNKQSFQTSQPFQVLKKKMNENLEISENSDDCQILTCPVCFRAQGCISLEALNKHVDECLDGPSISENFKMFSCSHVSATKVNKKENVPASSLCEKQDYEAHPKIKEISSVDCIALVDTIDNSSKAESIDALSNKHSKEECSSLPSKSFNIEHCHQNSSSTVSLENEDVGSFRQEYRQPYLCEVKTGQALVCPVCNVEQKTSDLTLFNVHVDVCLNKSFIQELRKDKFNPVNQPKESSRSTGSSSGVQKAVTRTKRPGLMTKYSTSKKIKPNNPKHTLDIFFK
Nature of the test: Inhibition of C-terminal His6-tagged human DNA polymerase kappa (amino acids 1 to 560) using bovine deoxyribonuclease 1-treated DNA and dNTP as the DNA template-primer and nucleotide substrate at 10 uM after 60 mins.

Test [7] in a line: Inhibition of histidine-tagged human DNA polymerase gamma using poly(dA)/oligo(dT)18 (A/T = 2/1) and dTTP as the DNA template-primer and nucleotide substrate after 60 mins. In a few lines:
as §1

The species named for test [8] is Bos taurus. The test is described as follows: Inhibition of calf DNA polymerase alpha using bovine deoxyribonuclease 1-treated DNA and dNTP as the DNA template-primer and nucleotide substrate at 10 uM after 60 mins.
For test [9], the target named is DNA-directed DNA/RNA polymerase mu (Homo sapiens, UniProt Q9NP87). The test is described as follows: Inhibition of His-tagged human DNA polymerase mu using poly(dA)/oligo(dT)18 (A/T = 2/1) and dTTP as the DNA template-primer and nucleotide substrate after 60 mins. Summed up: as §1
Test [10] concerns the target Human immunodeficiency virus type 1 reverse transcriptase (Human immunodeficiency virus 1, UniProt Q72547). The test is described as follows: Inhibition of HIV-1 reverse transcriptase using poly(rA)/oligo(dT)18(A/T = 2/1) and dTTP as the DNA template-primer and nucleotide substrate after 60 mins. In a few lines:
as §1

Test [11] concerns Nucleic Acid. Nature of the test: Binding affinity to DNA assessed as thermal transition of DNA relative to control. It is filed as nucleic-acid assay.
In test [12] the target is DNA nucleotidylexotransferase (Bos taurus, UniProt P06526). The test is described as follows: Inhibition of calf thymus TdT using oligo(dT)18 (3'-OH) and dTTP as the DNA template-primer and nucleotide substrate after 60 mins. In a few lines:
as §1

In test [13] the target is DNA polymerase iota (Mus musculus, UniProt Q6R3M4). The test is described as follows: Inhibition of C-terminal His6-tagged mouse DNA polymerase iota using poly(dA)/oligo(dT)18 (A/T = 2/1) and dTTP as the DNA template-primer and nucleotide substrate after 60 mins. In a few lines:
as §1

Test [14] is described as follows: Inhibition of calf DNA polymerase alpha using poly(dA)/oligo(dT)18 (A/T = 2/1) and dTTP as the DNA template-primer and nucleotide substrate after 60 mins. More on the design: species or system Bos taurus. In a few lines:
as §1

Chain of Polynucleotide kinase (P06855 whole entry): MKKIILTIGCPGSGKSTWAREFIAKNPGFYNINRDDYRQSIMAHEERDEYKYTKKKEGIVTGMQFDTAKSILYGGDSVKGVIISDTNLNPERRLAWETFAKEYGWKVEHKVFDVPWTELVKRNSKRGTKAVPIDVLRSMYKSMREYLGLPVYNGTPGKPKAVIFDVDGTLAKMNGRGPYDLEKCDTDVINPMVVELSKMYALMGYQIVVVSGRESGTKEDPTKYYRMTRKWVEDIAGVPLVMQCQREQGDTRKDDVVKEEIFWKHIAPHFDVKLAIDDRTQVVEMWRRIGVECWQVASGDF
Chain of DNA-directed DNA/RNA polymerase mu (Q9NP87 whole entry): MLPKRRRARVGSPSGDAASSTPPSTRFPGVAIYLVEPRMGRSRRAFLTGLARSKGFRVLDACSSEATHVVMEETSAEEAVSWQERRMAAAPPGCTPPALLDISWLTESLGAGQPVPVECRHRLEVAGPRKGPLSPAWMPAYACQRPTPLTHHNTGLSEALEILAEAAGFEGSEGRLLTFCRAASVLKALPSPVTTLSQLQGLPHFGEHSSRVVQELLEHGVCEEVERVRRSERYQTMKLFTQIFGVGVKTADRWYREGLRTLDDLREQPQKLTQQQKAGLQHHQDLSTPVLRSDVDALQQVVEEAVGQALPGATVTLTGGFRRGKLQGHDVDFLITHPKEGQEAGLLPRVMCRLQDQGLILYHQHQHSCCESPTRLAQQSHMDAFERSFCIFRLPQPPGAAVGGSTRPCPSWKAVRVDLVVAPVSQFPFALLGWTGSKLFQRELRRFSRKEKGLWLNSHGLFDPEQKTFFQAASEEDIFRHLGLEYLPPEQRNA
Chain of DNA nucleotidylexotransferase (P06526 whole entry): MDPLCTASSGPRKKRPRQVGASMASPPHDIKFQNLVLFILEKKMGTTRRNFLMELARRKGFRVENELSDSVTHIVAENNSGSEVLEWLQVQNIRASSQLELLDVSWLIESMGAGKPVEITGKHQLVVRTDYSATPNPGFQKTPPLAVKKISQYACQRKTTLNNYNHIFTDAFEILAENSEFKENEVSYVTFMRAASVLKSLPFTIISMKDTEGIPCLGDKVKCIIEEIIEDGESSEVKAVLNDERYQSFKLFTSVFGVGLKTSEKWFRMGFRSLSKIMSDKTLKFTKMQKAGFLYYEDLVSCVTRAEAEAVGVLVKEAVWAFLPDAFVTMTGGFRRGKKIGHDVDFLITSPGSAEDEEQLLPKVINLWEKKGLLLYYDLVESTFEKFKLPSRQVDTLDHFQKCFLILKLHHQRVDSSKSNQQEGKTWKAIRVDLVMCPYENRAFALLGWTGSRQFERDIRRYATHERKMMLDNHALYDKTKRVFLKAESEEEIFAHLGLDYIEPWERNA
Chain of Inosine-5'-monophosphate dehydrogenase 2 (P24547 whole entry): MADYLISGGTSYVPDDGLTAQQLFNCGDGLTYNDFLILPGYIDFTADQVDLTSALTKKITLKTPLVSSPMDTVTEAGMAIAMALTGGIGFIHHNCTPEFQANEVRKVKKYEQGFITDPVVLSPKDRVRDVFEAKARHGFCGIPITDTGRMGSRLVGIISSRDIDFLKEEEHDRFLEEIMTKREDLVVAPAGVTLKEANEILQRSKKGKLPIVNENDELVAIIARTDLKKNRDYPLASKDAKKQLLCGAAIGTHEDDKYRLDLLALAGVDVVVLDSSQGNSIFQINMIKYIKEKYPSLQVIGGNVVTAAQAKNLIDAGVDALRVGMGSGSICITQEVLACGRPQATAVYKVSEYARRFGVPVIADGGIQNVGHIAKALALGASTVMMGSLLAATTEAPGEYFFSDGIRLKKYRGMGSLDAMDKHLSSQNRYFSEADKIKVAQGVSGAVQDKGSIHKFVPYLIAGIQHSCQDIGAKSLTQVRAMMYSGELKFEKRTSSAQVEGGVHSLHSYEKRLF
Chain of DNA polymerase iota (Q6R3M4 whole entry): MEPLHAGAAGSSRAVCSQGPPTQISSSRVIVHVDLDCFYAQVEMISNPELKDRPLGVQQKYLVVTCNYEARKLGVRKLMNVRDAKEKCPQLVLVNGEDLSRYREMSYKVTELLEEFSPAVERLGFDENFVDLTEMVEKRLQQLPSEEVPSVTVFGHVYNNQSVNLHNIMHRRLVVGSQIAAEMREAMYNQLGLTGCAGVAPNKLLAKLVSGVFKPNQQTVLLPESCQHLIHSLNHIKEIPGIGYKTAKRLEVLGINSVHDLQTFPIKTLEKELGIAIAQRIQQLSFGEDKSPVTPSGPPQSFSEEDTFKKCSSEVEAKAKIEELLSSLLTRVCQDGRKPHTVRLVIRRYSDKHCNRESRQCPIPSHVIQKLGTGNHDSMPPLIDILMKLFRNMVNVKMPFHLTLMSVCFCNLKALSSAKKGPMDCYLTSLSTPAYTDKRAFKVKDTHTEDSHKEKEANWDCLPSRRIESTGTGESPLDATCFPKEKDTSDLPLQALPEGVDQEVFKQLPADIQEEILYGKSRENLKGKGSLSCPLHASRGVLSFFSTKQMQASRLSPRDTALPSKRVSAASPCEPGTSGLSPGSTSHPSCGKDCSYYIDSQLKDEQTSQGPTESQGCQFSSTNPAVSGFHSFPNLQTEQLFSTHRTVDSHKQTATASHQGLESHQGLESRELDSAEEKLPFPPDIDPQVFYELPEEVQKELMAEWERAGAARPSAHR

As a reminder, the IC50 is the concentration that inhibits the measured activity by half. Lower therefore signals higher potency. As to `CCCCCCCC/C=C\CCCCCCCC(=O)Oc1cccc2c1C(=O)C=CC2=O`, the IC50 was above 100 µM in test [1]; above 100 µM in test [4]; 0.72 µM in test [7]; 10.8 µM in [9]; above 100 µM in test [10]; 11.9 µM in test [12]. Besides, the IC50 in test [13] turned out to be 8.7 µM; in test [14], 0.68 µM. The inhibition entry in test [2], in test [3], in test [5], in test [6] and in test [8] was “Active” in each case. For the same compound, in [11], the outcome was inactive.
Turning to `CCCCCCCCCCCC(=O)Oc1cccc2c1C(=O)C=CC2=O`, the IC50 is above 100 µM in test [1]; above 100 µM in [4]; 6.5 µM in [7]; 7.9 µM in test [9]; above 100 µM in test [10]; 8.4 µM in test [12]. Besides, the IC50 in [13] is 7.1 µM; in test [14], 6.3 µM. The inhibition result in [2], in test [3], in test [5], in test [6] and in test [8] was “Active” throughout. Further, the outcome in [11] was inactive.
